Legend:
Rattus norvegicus = assay: Dose normalized Cmax in Sprague-Dawley rat at 1 mg/kg, iv and 3 mg/kg, po administered as cassette dosing; assay type: ADME, organism-based; details: in vivo
How it was run: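 Rat PK: i.v. 1 mg/kg in NMP/PEG200 (3:7); p.o. 3 mg/kg in CMC/water/Tween (0.5:99:0.5). Exposure values dose normalized.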

[1] = Clearance in Beagle dog at 0.1 mg/kg, iv and 0.3 mg/kg, po; assay type: ADME, organism-based, Canis lupus familiaris; details: in vivo
How it was run: (§1)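 One-in-one dosing in Beagle dogs: i.v. 0.1 mg/kg in NMP/PEG200 (3:7); p.o. 0.3 mg/kg in MC/water (0.5:99.5). Exposure values dose normalized.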

[2] = molecular target: T1, Tyrosine-protein kinase ZAP-70 (Homo sapiens, UniProt P43403); assay: Inhibition of human ZAP70
T1 sequence (P43403 whole entry): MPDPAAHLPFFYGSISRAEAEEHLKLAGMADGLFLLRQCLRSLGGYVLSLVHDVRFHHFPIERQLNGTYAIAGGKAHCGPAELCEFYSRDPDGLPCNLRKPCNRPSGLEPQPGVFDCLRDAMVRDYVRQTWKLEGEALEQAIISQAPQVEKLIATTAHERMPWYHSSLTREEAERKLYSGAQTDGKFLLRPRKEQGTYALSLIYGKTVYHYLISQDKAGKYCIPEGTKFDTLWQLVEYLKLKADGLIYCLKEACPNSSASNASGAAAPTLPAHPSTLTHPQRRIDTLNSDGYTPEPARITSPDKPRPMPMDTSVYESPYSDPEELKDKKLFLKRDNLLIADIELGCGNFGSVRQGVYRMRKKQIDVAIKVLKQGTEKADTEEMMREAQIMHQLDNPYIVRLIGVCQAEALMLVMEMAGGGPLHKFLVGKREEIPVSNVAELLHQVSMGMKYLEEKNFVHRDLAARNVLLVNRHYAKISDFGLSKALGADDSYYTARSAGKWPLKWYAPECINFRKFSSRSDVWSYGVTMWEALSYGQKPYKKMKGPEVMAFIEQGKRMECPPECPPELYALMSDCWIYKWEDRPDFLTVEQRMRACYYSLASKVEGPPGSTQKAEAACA

Canis familiaris = assay: Dose normalized AUC in Beagle dog at 0.3 mg/kg, po; assay type: ADME, organism-based, Canis lupus familiaris; set-up: dose 0.3 mg/kg, route oral; details: in vivo; how it was run: as §1
[3] = molecular target: T2, Mitogen-activated protein kinase kinase kinase 2 (Homo sapiens, UniProt Q9Y2U5); assay: Competitive binding affinity to human MAP3K2
T2 sequence (Q9Y2U5 whole entry): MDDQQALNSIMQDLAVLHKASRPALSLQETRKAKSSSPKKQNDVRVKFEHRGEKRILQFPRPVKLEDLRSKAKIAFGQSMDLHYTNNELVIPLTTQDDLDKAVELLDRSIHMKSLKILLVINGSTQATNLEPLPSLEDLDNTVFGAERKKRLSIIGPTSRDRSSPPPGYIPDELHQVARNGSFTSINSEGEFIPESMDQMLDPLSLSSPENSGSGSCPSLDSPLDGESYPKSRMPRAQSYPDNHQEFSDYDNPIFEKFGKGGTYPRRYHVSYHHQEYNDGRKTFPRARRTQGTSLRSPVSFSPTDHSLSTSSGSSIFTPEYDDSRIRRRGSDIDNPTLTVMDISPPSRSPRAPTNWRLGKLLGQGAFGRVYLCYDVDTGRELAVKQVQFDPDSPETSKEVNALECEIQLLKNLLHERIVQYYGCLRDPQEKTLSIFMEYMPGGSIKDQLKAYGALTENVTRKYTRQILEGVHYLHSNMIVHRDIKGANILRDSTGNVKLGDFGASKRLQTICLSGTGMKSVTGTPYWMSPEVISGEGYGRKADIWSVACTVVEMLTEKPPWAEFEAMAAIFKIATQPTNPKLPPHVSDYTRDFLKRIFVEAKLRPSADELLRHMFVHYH

[4] = molecular target: T3, Tyrosine-protein kinase receptor UFO (Homo sapiens, UniProt P30530); assay: Competitive binding affinity to human AXL
T3 sequence (P30530 whole entry): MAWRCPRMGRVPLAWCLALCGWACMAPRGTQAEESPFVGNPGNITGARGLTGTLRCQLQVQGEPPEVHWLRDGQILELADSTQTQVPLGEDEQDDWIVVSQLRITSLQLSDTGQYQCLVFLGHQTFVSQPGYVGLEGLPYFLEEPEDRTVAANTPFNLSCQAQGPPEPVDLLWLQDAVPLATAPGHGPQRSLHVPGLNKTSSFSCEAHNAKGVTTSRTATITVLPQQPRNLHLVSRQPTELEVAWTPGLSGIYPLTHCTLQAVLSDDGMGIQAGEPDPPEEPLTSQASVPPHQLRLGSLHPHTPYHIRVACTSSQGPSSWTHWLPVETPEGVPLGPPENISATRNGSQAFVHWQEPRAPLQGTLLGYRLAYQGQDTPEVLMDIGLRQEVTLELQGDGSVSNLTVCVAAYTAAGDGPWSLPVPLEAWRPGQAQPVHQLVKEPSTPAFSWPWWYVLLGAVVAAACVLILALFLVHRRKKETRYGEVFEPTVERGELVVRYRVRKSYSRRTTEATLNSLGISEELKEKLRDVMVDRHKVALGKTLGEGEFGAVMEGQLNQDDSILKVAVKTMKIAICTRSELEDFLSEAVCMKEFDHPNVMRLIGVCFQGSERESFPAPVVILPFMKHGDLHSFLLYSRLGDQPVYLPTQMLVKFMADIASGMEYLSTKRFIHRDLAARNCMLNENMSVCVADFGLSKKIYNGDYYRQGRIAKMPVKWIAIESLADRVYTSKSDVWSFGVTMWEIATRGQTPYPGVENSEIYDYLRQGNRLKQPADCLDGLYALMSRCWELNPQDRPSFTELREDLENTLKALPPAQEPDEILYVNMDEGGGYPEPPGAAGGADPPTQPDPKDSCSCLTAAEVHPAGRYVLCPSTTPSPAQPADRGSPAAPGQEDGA

[5] = Oral bioavailability in Beagle dog at 0.3 mg/kg; assay type: ADME, organism-based, Canis lupus familiaris; details: in vivo
How it was run: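 Beagle dogs dosed one-in-one. The i.v. dose was 0.1 mg/kg in NMP/PEG200 (3:7), and the p.o. dose was 0.3 mg/kg in MC/water (0.5:99.5). Blood levels were followed after each route.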

[6] = Drug uptake in blood of Lewis rat collagen-induced arthritis model at 10 mg/kg, po qd administered on day 15 post immunization measured at 8 hrs on day 18; assay type: ADME, organism-based; set-up: dose 10 mg/kg, route oral; details: read-out: Drug uptake
How it was run: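 Collagen-arthritic Lewis rats given 3, 10 or 30 mg/kg p.o. once daily from day 15; blood levels measured on day 18 (third day of treatment) at 4, 8 and 24 h after dosing.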

[7] = molecular target: Serine/threonine-protein kinase PAK 5 (Homo sapiens, UniProt Q9P286); assay: Competitive binding affinity to human PAK7
Serine/threonine-protein kinase PAK 5, sequence (Q9P286 whole entry): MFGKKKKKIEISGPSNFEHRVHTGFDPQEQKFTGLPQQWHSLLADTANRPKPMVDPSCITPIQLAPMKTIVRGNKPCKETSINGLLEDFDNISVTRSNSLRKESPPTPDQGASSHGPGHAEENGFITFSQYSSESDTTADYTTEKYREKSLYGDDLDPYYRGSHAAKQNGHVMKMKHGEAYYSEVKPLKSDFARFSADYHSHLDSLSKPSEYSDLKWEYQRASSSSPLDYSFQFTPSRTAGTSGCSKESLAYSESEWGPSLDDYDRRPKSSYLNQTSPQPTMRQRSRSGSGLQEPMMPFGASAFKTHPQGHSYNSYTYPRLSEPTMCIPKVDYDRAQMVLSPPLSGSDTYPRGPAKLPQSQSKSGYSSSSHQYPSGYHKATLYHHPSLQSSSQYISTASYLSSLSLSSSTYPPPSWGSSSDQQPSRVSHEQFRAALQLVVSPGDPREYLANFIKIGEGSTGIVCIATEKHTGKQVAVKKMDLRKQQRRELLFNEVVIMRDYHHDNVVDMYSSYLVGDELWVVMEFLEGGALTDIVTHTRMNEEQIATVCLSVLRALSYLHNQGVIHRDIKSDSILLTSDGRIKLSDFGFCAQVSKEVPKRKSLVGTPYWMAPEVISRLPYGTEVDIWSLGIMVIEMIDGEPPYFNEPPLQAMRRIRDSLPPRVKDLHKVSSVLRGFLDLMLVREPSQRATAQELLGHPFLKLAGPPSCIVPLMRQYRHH

[8] = Drug uptake in Lewis rat blood at 22 mg/kg, po measured after 2 hrs; assay type: ADME, organism-based; set-up: dose 22 mg/kg, route oral; details: read-out: Drug uptake
How it was run: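 Single oral dose of 22 mg/kg to Lewis rats; blood sampled at 2, 4 and 24 h after dosing for compound level and ex vivo FcγR-induced phospho-SLP76 in peripheral blood monocytes.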

[9] = molecular target: Serine/threonine-protein kinase PAK 6 (Homo sapiens, UniProt Q9NQU5); assay: Competitive binding affinity to human PAK6
Serine/threonine-protein kinase PAK 6, sequence (Q9NQU5 whole entry): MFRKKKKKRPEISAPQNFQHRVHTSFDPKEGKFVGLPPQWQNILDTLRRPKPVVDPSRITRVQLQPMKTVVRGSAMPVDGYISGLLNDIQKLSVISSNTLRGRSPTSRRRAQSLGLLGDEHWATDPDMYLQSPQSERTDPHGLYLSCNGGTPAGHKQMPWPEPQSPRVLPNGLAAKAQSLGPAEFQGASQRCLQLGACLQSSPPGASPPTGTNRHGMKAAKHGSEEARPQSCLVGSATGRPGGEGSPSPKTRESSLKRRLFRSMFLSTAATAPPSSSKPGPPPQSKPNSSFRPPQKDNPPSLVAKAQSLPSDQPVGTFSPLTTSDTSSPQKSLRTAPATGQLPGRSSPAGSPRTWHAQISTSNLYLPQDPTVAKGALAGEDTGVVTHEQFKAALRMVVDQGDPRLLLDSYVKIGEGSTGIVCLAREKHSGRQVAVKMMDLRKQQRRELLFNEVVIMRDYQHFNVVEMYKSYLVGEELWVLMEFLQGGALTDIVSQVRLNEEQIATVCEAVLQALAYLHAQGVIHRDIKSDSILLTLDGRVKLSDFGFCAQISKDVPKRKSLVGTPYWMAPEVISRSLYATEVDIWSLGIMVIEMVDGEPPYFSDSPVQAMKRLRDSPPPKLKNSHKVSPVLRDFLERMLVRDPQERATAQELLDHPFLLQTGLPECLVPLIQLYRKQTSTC

Cmax/dose (Rattus norvegicus): 80 nM
clearance [1]: 11 mL/min/kg
IC50 [2]: 0.251 µM
AUC/dose (Canis familiaris): 1836 nM·h
Kd [3]: 0.14 µM
Kd [4]: 0.071 µM
bioavailability [5]: 54%
concentration at 8 h [6]: 349 nM
Kd [7]: 0.012 µM
concentration at 2 h [8]: 900 nM
Kd [9]: 0.11 µM
Structure (SMILES): NC(=O)c1nnc(N[C@@H]2CCCC[C@@H]2N)nc1Nc1cccc2cc[nH]c12

From ChEMBL document CHEMBL3414433, “Discovery and profiling of a selective and efficacious Syk inhibitor” (J Med Chem, 2015)
